Data published in ChEMBL document CHEMBL1255540, “Synthesis and biological evaluation of novel coumarin-based inhibitors of Cdc25 phosphatases” (Bioorg Med Chem Lett, 2010).
pIC50: −log10 of the molar value. The source made the active and inactive calls. The calls are words filed in the database; no cut-off is given here.

biological target: T1, M-phase inducer phosphatase 1 (Homo sapiens) (UniProt P30304); assay: Inhibition of human recombinant GST-tagged CDC25A expressed in bacterial expression system assessed as residual activity at 100 uM pretreated for 90 mins; conditions: not given
T1 sequence (whole entry): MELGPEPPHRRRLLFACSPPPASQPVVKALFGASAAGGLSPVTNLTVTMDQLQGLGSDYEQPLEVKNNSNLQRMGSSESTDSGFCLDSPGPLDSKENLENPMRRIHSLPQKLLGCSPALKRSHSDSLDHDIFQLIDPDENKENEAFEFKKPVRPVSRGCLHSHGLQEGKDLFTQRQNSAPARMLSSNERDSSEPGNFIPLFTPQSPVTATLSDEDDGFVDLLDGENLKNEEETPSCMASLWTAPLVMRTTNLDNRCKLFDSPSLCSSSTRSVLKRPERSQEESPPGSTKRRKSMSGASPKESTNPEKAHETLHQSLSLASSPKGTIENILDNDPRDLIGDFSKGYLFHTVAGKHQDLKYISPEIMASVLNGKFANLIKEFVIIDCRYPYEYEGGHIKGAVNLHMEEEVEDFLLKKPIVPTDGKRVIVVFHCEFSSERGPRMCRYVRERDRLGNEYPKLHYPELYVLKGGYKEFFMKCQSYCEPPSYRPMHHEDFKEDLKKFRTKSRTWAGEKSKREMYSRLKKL
Procedure, shortened: (§1)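 Reversibility test. GST-Cdc25A was pre-incubated with compound at 100 µM (reference at 10 µM, DMSO control) for 0–90 min. The mixture was then diluted 100-fold to 1 µM (reference 0.1 µM). Activity was measured by adding OMFP to wells holding 900 ng enzyme. Representative of three independent experiments (M ± SD).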

Activity [%]	Compound
35	COc1ccc2c(/C=C/C(=O)c3ccccc3)cc(=O)oc2c1

biological target: T2, M-phase inducer phosphatase 1 (Homo sapiens, UniProt P30304); assay: Inhibition of human recombinant GST-tagged CDC25A expressed in bacterial expression system after 2 hrs; conditions: not given
T2 sequence (P30304 whole entry): T1 sequence (whole entry)
Procedure, shortened: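 Each concentration tested in three independent microplates, three wells per plate. Median inhibitory concentration derived by generalized Poisson regression.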

pIC50	Compound
4.02	O=C(/C=C/c1cc(=O)oc2cc(O)ccc12)c1ccc(O)cc1
4.55	O=C(/C=C/c1cc(=O)oc2cc(O)ccc12)c1ccccc1
4.21	O=C(/C=C/c1cc(=O)oc2cc(O)ccc12)c1ccc(O)c(O)c1
4.11	COc1ccc2c(/C=C/C(=O)c3ccc(OC)c(OC)c3)cc(=O)oc2c1
4.15	COc1ccc(C(=O)/C=C/c2cc(=O)oc3cc(OC)ccc23)cc1
4.57	COc1ccc2c(/C=C/C(=O)c3ccccc3)cc(=O)oc2c1

biological target: T3, M-phase inducer phosphatase 3 (Homo sapiens, UniProt P30307); assay: Inhibition of human recombinant GST-tagged CDC25C expressed in bacterial expression system after 2 hrs; conditions: not given
T3 sequence (P30307 whole entry): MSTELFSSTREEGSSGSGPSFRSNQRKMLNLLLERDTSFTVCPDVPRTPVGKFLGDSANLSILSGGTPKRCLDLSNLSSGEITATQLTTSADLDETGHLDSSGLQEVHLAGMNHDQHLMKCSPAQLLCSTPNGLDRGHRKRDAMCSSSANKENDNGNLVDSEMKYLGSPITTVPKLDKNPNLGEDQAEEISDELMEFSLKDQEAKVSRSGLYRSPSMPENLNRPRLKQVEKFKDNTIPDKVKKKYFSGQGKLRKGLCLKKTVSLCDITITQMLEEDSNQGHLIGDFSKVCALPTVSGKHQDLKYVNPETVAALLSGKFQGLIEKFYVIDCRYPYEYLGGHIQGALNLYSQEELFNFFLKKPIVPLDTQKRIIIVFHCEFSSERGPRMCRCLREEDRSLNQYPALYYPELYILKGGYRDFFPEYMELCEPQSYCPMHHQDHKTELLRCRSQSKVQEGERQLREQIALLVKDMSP
Procedure, shortened: (§2)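 Full-length GST-Cdc25C, bacterial IPTG expression, GSH-agarose purification. 1 µg enzyme per well. Single-point tests at 100 µM final (reference 10 µM) and IC50 values. Each concentration in three separate microplates, three wells each. IC50 by generalized Poisson regression.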

pIC50	Compound
< 3.82	O=C(/C=C/c1cc(=O)oc2cc(O)ccc12)c1ccc(O)cc1
4.59	O=C(/C=C/c1cc(=O)oc2cc(O)ccc12)c1ccccc1
4.14	O=C(/C=C/c1cc(=O)oc2cc(O)ccc12)c1ccc(O)c(O)c1
4.17	COc1ccc2c(/C=C/C(=O)c3ccc(OC)c(OC)c3)cc(=O)oc2c1
4.33	COc1ccc(C(=O)/C=C/c2cc(=O)oc3cc(OC)ccc23)cc1
4.31	COc1ccc2c(/C=C/C(=O)c3ccccc3)cc(=O)oc2c1

biological target: T1, M-phase inducer phosphatase 1 (Homo sapiens); assay: Irreversible inhibition of human recombinant GST-tagged CDC25A expressed in bacterial expression system at 100 uM pretreated for up to 90 mins measured after 100 fold dilution; conditions: not given; procedure, shortened: as §1

Activity	Compound
Active	COc1ccc2c(/C=C/C(=O)c3ccccc3)cc(=O)oc2c1

biological target: T4, M-phase inducer phosphatase 3 (Homo sapiens) (UniProt P30307); assay: Inhibition of human recombinant GST-tagged CDC25C expressed in bacterial expression system at 100 uM after 2 hrs; conditions: not given; procedure, shortened: as §2
T4 sequence (whole entry): T3 sequence (P30307 whole entry)

inhibition [%]	Compound
23.9	O=C(/C=C/c1cc(=O)oc2cc(O)ccc12)c1ccc(O)cc1
21.2	COc1ccc2c(CSCC(=O)c3ccccc3)cc(=O)oc2c1
26.2	COc1ccc2c(CSCC(=O)c3ccc(OC)c(OC)c3)cc(=O)oc2c1
31.3	COc1ccc2c(C(=O)/C=C/c3ccccc3)cc(=O)oc2c1
94.2	O=C(/C=C/c1cc(=O)oc2cc(O)ccc12)c1ccccc1
43.7	O=C(/C=C/c1cc(=O)oc2cc(O)ccc12)c1ccc(O)c(O)c1
17.9	COc1ccc(-c2c(C)c3ccc(OC)cc3oc2=O)cc1
69	COc1ccc2c(/C=C/C(=O)c3ccc(OC)c(OC)c3)cc(=O)oc2c1
4.8	COc1ccc(/C=C/C(=O)c2cc(=O)oc3cc(OC)ccc23)cc1
15.6	Cc1c(/C=C/c2ccc(O)cc2)c(=O)oc2cc(O)ccc12
64.8	COc1ccc(C(=O)/C=C/c2cc(=O)oc3cc(OC)ccc23)cc1
48.4	COc1ccc(/C=C/c2c(C)c3ccc(OC)cc3oc2=O)cc1
79.3	COc1ccc2c(/C=C/C(=O)c3ccccc3)cc(=O)oc2c1
27.9	COc1ccc(C(=O)CSCc2cc(=O)oc3cc(OC)ccc23)cc1

biological target: T1, M-phase inducer phosphatase 1 (Homo sapiens); assay: Inhibition of human recombinant GST-tagged CDC25A expressed in bacterial expression system; conditions: TDE = time-dependent effect
Procedure, shortened: (§3)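 GST-Cdc25A (full length), made in bacteria by IPTG induction and purified on GSH-agarose. Enzyme at 1 µg/well. Compounds tested at 100 µM final (reference at 10 µM). Reported as % inhibition, mean ± SD of three independent experiments.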

inhibition	Compound
tde	COc1ccc2c(/C=C/C(=O)c3ccccc3)cc(=O)oc2c1

biological target: T5, M-phase inducer phosphatase 2 (Homo sapiens) (UniProt P30305); assay: Inhibition of human recombinant GST-tagged CDC25B expressed in bacterial expression system at 100 uM after 2 hrs; conditions: not given
T5 sequence (whole entry): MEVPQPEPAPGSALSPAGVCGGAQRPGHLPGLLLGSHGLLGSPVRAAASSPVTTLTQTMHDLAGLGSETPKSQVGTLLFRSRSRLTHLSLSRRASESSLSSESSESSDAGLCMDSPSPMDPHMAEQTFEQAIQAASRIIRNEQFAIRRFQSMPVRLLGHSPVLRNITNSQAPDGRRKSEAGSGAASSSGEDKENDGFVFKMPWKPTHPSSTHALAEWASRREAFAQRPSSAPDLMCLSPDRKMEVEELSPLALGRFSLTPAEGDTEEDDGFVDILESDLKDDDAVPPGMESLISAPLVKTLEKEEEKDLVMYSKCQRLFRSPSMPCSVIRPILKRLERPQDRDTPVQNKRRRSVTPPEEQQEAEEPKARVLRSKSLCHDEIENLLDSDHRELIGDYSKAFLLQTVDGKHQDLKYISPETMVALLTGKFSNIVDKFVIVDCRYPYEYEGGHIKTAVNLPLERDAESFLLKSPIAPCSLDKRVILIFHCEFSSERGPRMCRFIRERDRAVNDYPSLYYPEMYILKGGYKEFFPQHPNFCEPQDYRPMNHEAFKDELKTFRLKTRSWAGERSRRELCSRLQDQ
Procedure, shortened: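 Truncated GST-Cdc25B (active site only) expressed in bacteria by IPTG induction, purified on GSH-agarose. Tested at 100 µM final, reference at 10 µM. Percent inhibition, mean of three independent experiments with SD.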

inhibition [%]	Compound
9.2	O=C(/C=C/c1cc(=O)oc2cc(O)ccc12)c1ccc(O)cc1
16.1	COc1ccc2c(CSCC(=O)c3ccccc3)cc(=O)oc2c1
23.2	O=C(/C=C/c1cc(=O)oc2cc(O)ccc12)c1ccccc1
6.5	COc1ccc2c(/C=C/C(=O)c3ccc(OC)c(OC)c3)cc(=O)oc2c1
8.5	Cc1c(/C=C/c2ccc(O)cc2)c(=O)oc2cc(O)ccc12
21.3	COc1ccc(C(=O)/C=C/c2cc(=O)oc3cc(OC)ccc23)cc1
35	COc1ccc2c(/C=C/C(=O)c3ccccc3)cc(=O)oc2c1
9.1	COc1ccc2c(C(=O)/C=C/c3ccc(OC)c(OC)c3)cc(=O)oc2c1

biological target: T1, M-phase inducer phosphatase 1 (Homo sapiens); assay: Inhibition of human recombinant GST-tagged CDC25A expressed in bacterial expression system at 100 uM after 2 hrs; conditions: not given; procedure, shortened: as §3

inhibition [%]	Compound
55	O=C(/C=C/c1cc(=O)oc2cc(O)ccc12)c1ccc(O)cc1
39.8	COc1ccc2c(CSCC(=O)c3ccc(OC)c(OC)c3)cc(=O)oc2c1
45	COc1ccc2c(C(=O)/C=C/c3ccccc3)cc(=O)oc2c1
94.3	O=C(/C=C/c1cc(=O)oc2cc(O)ccc12)c1ccccc1
68.7	O=C(/C=C/c1cc(=O)oc2cc(O)ccc12)c1ccc(O)c(O)c1
20.5	COc1ccc(-c2c(C)c3ccc(OC)cc3oc2=O)cc1
61.5	COc1ccc2c(/C=C/C(=O)c3ccc(OC)c(OC)c3)cc(=O)oc2c1
27.5	Cc1c(/C=C/c2ccc(O)cc2)c(=O)oc2cc(O)ccc12
66.4	COc1ccc(C(=O)/C=C/c2cc(=O)oc3cc(OC)ccc23)cc1
22	Cc1c(-c2ccc(O)cc2)c(=O)oc2cc(O)ccc12
45.3	COc1ccc(/C=C/c2c(C)c3ccc(OC)cc3oc2=O)cc1
94.2	COc1ccc2c(/C=C/C(=O)c3ccccc3)cc(=O)oc2c1
7.4	COc1ccc2c(C(=O)/C=C/c3ccc(OC)c(OC)c3)cc(=O)oc2c1
26.7	COc1ccc(C(=O)CSCc2cc(=O)oc3cc(OC)ccc23)cc1
